Tests used:
[1] = target: T1, Cholesteryl ester transfer protein (Homo sapiens, UniProt P11597); assay: Inhibition of CETP in human plasma measured every 30 mins for 120 mins by fluorescence method
T1 sequence (P11597 whole entry): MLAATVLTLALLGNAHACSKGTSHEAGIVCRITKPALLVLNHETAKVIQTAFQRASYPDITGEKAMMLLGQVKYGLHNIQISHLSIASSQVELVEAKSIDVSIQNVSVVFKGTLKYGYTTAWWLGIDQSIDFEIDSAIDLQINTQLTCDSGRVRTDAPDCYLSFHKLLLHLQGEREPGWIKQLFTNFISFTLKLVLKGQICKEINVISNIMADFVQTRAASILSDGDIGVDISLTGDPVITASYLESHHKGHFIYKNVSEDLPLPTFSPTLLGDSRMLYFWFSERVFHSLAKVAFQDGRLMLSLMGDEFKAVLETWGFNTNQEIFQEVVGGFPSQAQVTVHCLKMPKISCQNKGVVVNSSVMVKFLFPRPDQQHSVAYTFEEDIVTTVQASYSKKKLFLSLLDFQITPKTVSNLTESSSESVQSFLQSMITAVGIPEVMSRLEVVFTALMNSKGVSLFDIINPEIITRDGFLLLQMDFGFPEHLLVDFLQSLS
Outline: (§1)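 Pooled EDTA plasma from healthy male donors (final 50%) with compound in DMSO (final 1%). The reaction is started with fluorescent donor solution. Activity is the 30–90 min slope. IC50 is fitted to duplicate wells by a logistic equation.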

[2] = Volume of distribution in Sprague-Dawley rat at 1 mg/kg, iv or 3 mg/kg, po by LC-ESI-MS/MS analysis; format: ADME, organism-based; details: in vivo
Outline: (§2)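 Conscious 7-week-old male Sprague-Dawley rats on standard diet with free water. Dosing is 1 mg/kg iv bolus in N-methylpyrrolidin-2-one/PEG 200, or 3 mg/kg oral suspension in 0.5% aqueous methylcellulose. Blood is sampled at various time points after administration.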

[3] = AUC (infinity) in Sprague-Dawley rat at 1 mg/kg, iv or 3 mg/kg, po by LC-ESI-MS/MS analysis; format: ADME, organism-based; details: in vivo; outline: as §2
[4] = Oral bioavailability in Sprague-Dawley rat at 3 mg/kg by LC-ESI-MS/MS analysis; format: ADME, organism-based; details: in vivo; outline: as §2
Cytochrome P450 2C9 = Cytochrome P450 2C9 (Homo sapiens, UniProt P11712); assay: Inhibition of CYP2C9 (unknown origin); format: ADME
Chain of Cytochrome P450 2C9 (P11712 whole entry): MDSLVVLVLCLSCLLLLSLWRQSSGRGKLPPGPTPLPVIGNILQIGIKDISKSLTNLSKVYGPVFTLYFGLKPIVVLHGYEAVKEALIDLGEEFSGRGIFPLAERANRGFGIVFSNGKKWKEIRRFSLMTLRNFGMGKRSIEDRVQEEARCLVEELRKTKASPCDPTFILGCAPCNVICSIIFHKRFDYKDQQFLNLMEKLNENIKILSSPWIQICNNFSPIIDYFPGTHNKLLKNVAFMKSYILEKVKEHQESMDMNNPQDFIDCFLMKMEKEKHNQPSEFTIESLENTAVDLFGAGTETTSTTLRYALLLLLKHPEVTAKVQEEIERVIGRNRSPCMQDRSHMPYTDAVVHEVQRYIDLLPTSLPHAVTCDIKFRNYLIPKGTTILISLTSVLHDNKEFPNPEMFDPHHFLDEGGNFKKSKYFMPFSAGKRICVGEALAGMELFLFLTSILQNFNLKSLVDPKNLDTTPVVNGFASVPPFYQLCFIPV

Cytochrome P450 2D6 = Cytochrome P450 2D6 (Homo sapiens, UniProt P10635); assay: Inhibition of CYP2D6 (unknown origin); format: ADME
Chain of Cytochrome P450 2D6 (P10635 whole entry): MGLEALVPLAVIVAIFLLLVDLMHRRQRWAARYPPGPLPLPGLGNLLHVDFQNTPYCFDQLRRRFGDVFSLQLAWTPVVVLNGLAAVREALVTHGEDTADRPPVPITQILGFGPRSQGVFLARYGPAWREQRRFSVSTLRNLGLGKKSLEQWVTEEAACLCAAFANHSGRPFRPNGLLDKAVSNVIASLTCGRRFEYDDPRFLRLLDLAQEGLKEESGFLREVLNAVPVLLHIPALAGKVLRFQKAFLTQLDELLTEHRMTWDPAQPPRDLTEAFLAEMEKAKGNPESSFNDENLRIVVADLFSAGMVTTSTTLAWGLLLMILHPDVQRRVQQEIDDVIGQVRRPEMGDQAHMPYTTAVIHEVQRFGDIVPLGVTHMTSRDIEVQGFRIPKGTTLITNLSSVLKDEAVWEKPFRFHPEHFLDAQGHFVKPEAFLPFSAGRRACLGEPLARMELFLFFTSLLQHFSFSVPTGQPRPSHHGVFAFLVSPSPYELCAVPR

Cytochrome P450 3A4 [5] = target: T2, Cytochrome P450 3A4 (Homo sapiens, UniProt P08684); assay: Inhibition of CYP3A4 (unknown origin) in the presence of midozolam; format: ADME
T2 sequence (P08684 whole entry): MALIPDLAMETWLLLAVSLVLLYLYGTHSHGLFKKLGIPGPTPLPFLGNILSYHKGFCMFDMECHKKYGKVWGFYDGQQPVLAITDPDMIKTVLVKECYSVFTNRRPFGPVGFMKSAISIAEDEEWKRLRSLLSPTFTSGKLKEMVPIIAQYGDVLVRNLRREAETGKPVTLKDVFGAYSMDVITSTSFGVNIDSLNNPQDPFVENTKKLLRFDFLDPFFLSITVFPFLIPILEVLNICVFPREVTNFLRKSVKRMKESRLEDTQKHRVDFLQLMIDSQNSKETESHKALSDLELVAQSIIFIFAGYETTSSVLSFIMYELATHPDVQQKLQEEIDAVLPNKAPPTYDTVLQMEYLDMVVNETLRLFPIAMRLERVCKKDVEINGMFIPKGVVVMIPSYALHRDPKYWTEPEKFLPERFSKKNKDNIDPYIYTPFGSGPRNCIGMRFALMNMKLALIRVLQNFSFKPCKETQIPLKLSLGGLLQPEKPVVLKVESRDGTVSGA

Cytochrome P450 3A4 [6] = target: T2, Cytochrome P450 3A4; assay: Inhibition of CYP3A4 (unknown origin) in the presence of testosterone; format: ADME
[7] = Half life in Sprague-Dawley rat at 1 mg/kg, iv or 3 mg/kg, po by LC-ESI-MS/MS analysis; format: ADME, organism-based; details: in vivo; outline: as §2
[8] = Clearance in Sprague-Dawley rat plasma at 1 mg/kg, iv or 3 mg/kg, po by LC-ESI-MS/MS analysis; format: ADME, organism-based; outline: as §2
[9] = target: T3, Cholesteryl ester transfer protein (Homo sapiens) (UniProt P11597); assay: Inhibition of CETP in human plasma at 100 uM measured every 30 mins for 120 mins by fluorescence method
T3 sequence (whole entry): T1 sequence (P11597 whole entry)
Outline: as §1, with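 “solution. Ex/em 485/535 nm, read every 30 min for 120 min at 37 °C.” for “solution.”, “slope. Torcetrapib (1 or 10 µM) and DMSO define 100% and 0% inhibition.” for “slope.”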

Rattus norvegicus [10] = assay: Toxicity in cannulated Sprague-Dawley rat assessed as increase in plasma aldosterone levels at 5 mg/kg, iv by radioimmunoassay; format: organism-based; details: in vivo
[11] = 1-Octanol-phosphate buffered saline partition coefficient, log D of compound at […] by tandem mass spectrometry method; format: physicochemical
Rattus norvegicus [12] = assay: Toxicity in cannulated Sprague-Dawley rat assessed as increase in mean arterial pressure at 5 mg/kg, iv by blood pressure transducer based method; format: organism-based; details: in vivo
NCI-H295R = assay: Toxicty in human NCI-H295R cells assessed as increase in aldosterone levels at 0.1 to 10000 nM after 24 hrs by scintillation proximity assay; format: toxicity, cell-based; details: 10 µM

**Q.** Which IC50 [1] does the source give for CC[C@@H]1C[C@H](N(Cc2cc(C(F)(F)F)cc(C(F)(F)F)c2)c2ncc(Br)cn2)C[C@H](Cc2ccccc2)N1C(=O)OC(C)(C)C (racemic) here?
**A.** 160 nM

**Q.** What does the source list for CC[C@@H]1C[C@H](N(Cc2cc(C(F)(F)F)cc(C(F)(F)F)c2)c2ncc(N3CCOCC3)cn2)C[C@H](Cc2ccccc2)N1C(=O)OC(C)(C)C?
**A.** Vd [2]: 0.7 L/kg; IC50 [1]: 60 nM; AUC(0-inf) [3]: 0.456 µM·h; bioavailability [4]: 3%; IC50 (Cytochrome P450 2C9): > 50000 nM; IC50 (Cytochrome P450 2D6): > 50000 nM; IC50 (Cytochrome P450 3A4 [5]): > 50000 nM; IC50 (Cytochrome P450 3A4 [6]): > 50000 nM; half-life [7]: 7.4 h; clearance [8]: 1.67 mL/min/kg

**Q.** Which inhibition [9] does the source give for CC[C@@H]1C[C@H](N(Cc2cc(C(F)(F)F)cc(C(F)(F)F)c2)C(=O)OC)CCN1C(=O)OC(C)(C)C (racemic) here?
**A.** 70%

**Q.** For CC[C@@H]1C[C@H](N(Cc2cc(C(F)(F)F)cc(C(F)(F)F)c2)c2ncc(Br)cn2)C[C@H](Cc2ccccc2)N1C(=O)OC(C)(C)C, which IC50 [1] is on record?
**A.** 77 nM

**Q.** With CCOC(=O)N1c2ccc(C(F)(F)F)cc2[C@@H](N(Cc2cc(C(F)(F)F)cc(C(F)(F)F)c2)C(=O)OC)C[C@H]1CC [TORCETRAPIB] as the compound, how does the Activity (Rattus norvegicus [10]) read?
**A.** Toxic

**Q.** What about the logD [11] of the same compound?
**A.** > 4

**Q.** And the Activity (Rattus norvegicus [12])?
**A.** Toxic

**Q.** What about the Activity (NCI-H295R) of the same compound?
**A.** Toxic

**Q.** For CC[C@@H]1C[C@H](N(Cc2cc(OC)cc(C(F)(F)F)c2)c2ncc(Br)cn2)C[C@H](Cc2ccccc2)N1C(=O)OC(C)(C)C (racemic), which IC50 [1] is on record?
**A.** > 10000 nM

**Q.** With CC[C@@H]1C[C@H](N(Cc2cc(C(F)(F)F)cc(C(F)(F)F)c2)C(=O)OC)C[C@H](CC)N1C(=O)OC(C)(C)C as the compound, how does the IC50 [1] read?
**A.** 1300 nM

**Q.** For CC[C@@H]1C[C@H](N(Cc2cc(C(F)(F)F)cc(C(F)(F)F)c2)c2ncc(OC)cn2)C[C@H](Cc2ccccc2)N1C(=O)OC(C)(C)C (racemic), which IC50 [1] is on record?
**A.** 71 nM

**Q.** For CCNC(=O)N1[C@H](CC)C[C@H](N(Cc2cc(C(F)(F)F)cc(C(F)(F)F)c2)c2ncc(Br)cn2)C[C@@H]1Cc1ccccc1 (racemic), which IC50 [1] is on record?
**A.** 4800 nM
